In the library only some 9.6% were active in any assay of this set; here they are far more common.
BaF3 parental – reduces parental Ba/F3 cell viability, JAK2V617F counter-screen; CellTiter-Glo ATP luminescence; inhibition, % at 5.6 µM; 220,000 tested, 1.1% active; AID 1486;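 active = inhibition above a per-campaign cutoff, the mean inhibition of all tested compounds plus 3 SD, cut at about 27% in these data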
APP transl inh – APP translation inhibition. SH-SY5Y APP 5'UTR-luciferase reporter, luminescence. inhibition, % at 2 µM. 190,000 tested, 0.82% active. AID 1285;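 active = inhibition above a set limit, derived from the sample mean plus 3 SD, cut at about 45% in these data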
Ba/F3 V617F tox – lowers viability of Ba/F3 cells expressing EpoR and JAK2V617F. 220,000 tested, 1.1% active. inhibition, % at 5.6 µM. ATP luminescence. AID 1446;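 active = inhibition above the campaign mean plus 3 SD over all tested compounds, cut at about 24% in these data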;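 also: cytokine-independent growth of Ba/F3 cells driven by EpoR plus mutant JAK2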
Lmaj promast – inhibitors of Leishmania major promastigote growth. Leishmania major promastigotes, resazurin fluorescence viability. inhibition, % at 10 µM. 200,000 tested, 9% active. AID 1063; in the data active = inhibition above about 50%;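 also: promastigotes grown with compound for 44 hours at 28 °C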
MT stabilizer – stabilizes microtubules in HeLa cells; HeLa tubulin immunostaining HCS, 24 h; share of cells brighter than vehicle mean+2SD; % tubulin-high responders, % at 10 µM; 200,000 tested, 0.83% active; AID 2205;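 active = plate Z-score above 3 for both tubulin-high and condensed-nucleus cell shares, with cell loss under 80%, at 10 µM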;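 also: anti alpha tubulin signal scored within the nucleus-defined area of each cell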
bCat nuc transl – alters nuclear translocation of beta-catenin in HeLa cells. AID 1665. nuclear translocation activity, % at 5 µM. immunofluorescence imaging. 190,000 tested, 0.3% active;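 active = nuclear translocation activity above 50% at 5 µM, with a well cell count of 50 or more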;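 also: per-cell ratio of nuclear to cytoplasmic median beta-catenin stain intensity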
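Test system: HeLa cells, endogenous beta-catenin; Compound: single 5 µM dose plus 0.02–20 µM confirmation series; Times: compound exposure 24 h at 37°C; Signal: fluorescence imaging of beta-catenin antibody stain plus DAPI; Read-out: % activation, nuclear-to-cytoplasmic median beta-catenin signal ratio per cell.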
Numbers stand for hits; i = inactive; ? = inconclusive; nt = no result given.

SMILES	BaF3 parental	APP transl inh	Ba/F3 V617F tox	Lmaj promast	MT stabilizer	bCat nuc transl
COc1ccc(C(=O)CC(=O)C(=O)NCCc2cccc(C)c2)cc1	i	i	i	64	i	i
CCOC(=O)C1(Cc2ccccc2Cl)CCN(C(=O)CCn2ccnc2C)CC1	i	i	i	100	i	i
CC(=O)Nc1ccc2c3c(cccc13)CC2	i	i	i	i	i	nt
O=S(=O)(Nc1ccc2c(c1)nc1n2CCOC1)c1ccc(Cl)cc1	i	i	i	i	i	i
CCOC(=O)C1CCN(CCC(=O)Nc2ccc(F)cc2)CC1	i	i	i	70	i	i
CCC(C)c1ccccc1OCCCCN1CCCC1 (centres undefined)	i	i	i	99	i	i
COc1ccc(N/C=C/C(=C(C#N)C#N)N(C)C)cc1	i	i	i	i	i	i
O=C(Nc1cccc(Cl)c1)Nc1cccc(Cl)c1	i	i	i	i	i	i
Cc1c(CCOC(=O)C23CC4CC(CC(C)(C4)C2)C3)sc[n+]1Cc1ccccc1	i	i	i	100	i	i
O=C1Oc2ccccc2C(=O)/C1=C/N1CCN(c2ccccc2F)CC1	i	i	i	i	i	i
[2H]c1c([2H])c([2H])c(-c2nc(N3CCCCCC3)sc2C(=O)c2ccccc2)c([2H])c1[2H]	95	i	i	i	i	i
Cc1cc(C)n(-c2nc3c(c(=O)[nH]c(=O)n3C)n2CCc2ccccc2)n1	i	i	i	i	40.9	i
COc1ccc(C(=O)/C=C/C(=O)N(Cc2ccc3c(c2)OCO3)C(C(=O)NC2CCCCC2)c2ccncc2)c(O)c1 (centres undefined)	i	i	i	55	i	i
O=C(c1ccco1)N1CCN(S(=O)(=O)c2ccc(Oc3ccccc3)cc2)CC1	i	i	i	i	i	i
NC(=O)c1ccc2c(=O)n3c(-c4cc(Cl)c(N)c(Cl)c4)csc3nc2c1	nt	nt	nt	nt	nt	66
O=C(CNC(=O)COc1ccccc1)NCc1ccccc1F	i	i	i	i	i	i
COc1ccc(/C=N/NC(=O)c2cccnc2)c(C(=O)O)c1OC	i	nt	i	nt	nt	i
Fc1cccc(Cl)c1/C=N/n1c(-c2cccnc2)n[nH]c1=S	i	i	i	i	i	i
O=[N+]([O-])/C=C/c1c(OCc2ccccc2)ccc2ccccc12	i	i	i	100.0	i	i
Cc1ccc(-n2c(=O)c3sccc3n(CC(=O)NCc3ccco3)c2=O)cc1	i	i	i	i	i	i
CCOC(=O)CCn1nc(-c2ccc(Cl)cc2)cc1N	i	i	i	i	i	nt
CCOC(=O)C1(Cc2ccc(Cl)cc2)CCN(CCCn2cccn2)CC1	i	i	i	85	i	i
O=c1[nH]cnc2c1ncn2[C@@H]1O[C@H](CO)[C@@H](O)[C@H]1O	i	i	i	i	i	nt
COc1ccc(/C=C2\SC(=S)N(CC(=O)N3CCN(C)CC3)C2=O)cc1	i	nt	i	nt	nt	i
Cc1ccc(-n2cccc2/C=C2/C(=N)N3C(=NC2=O)SN=C3S(C)(=O)=O)cc1Cl	i	i	i	i	i	i
SMILES	BaF3 parental	APP transl inh	Ba/F3 V617F tox	Lmaj promast	MT stabilizer	bCat nuc transl
COc1cccc(CN2CCN(C3CCN(c4ccccc4C)CC3)CC2CCO)c1 (centres undefined)	i	i	i	92	i	i
Cc1cc(-c2nnc3n2N=C(c2ccccc2)CS3)n[nH]1	i	nt	i	nt	nt	i
COc1ccc(C(=O)NCC(c2cccnc2)N2CCN(c3ccc(F)cc3)CC2)cc1OC (centres undefined)	i	i	i	97	i	i
CCCOC(=O)c1cccc(NC(=O)c2cccnc2)c1	i	i	i	i	i	i
O=C(OCC(=O)N1CCCc2ccccc21)c1cccc(S(=O)(=O)N2CCc3ccccc32)c1	i	i	i	i	i	i
O=C(CN1CCN(S(=O)(=O)c2cc(Cl)ccc2Cl)CC1)Nc1ccc2c(c1)OCCO2	i	i	i	i	i	i
COc1cccc(N2CCN(c3ncnc4c3[nH]c3ccc(F)cc34)CC2C)c1 (centres undefined)	52.8	i	62.5	100.4	25.8	i
Cn1nnnc1SCC(=O)Nc1cc(S(=O)(=O)N2CCCC2)ccc1Cl	i	i	i	i	i	i
COC(=O)c1ccc(OCCCCN2CC(C)OC(C)C2)cc1 (centres undefined)	i	i	i	96	i	i
C=CCn1cc(/C=N/Nc2nc3ccccc3[nH]2)c2ccccc21	i	i	i	101	i	i
COc1ccccc1N1CCN(c2nc(C)nc3c2oc2ccccc23)CC1	71.2	92.6	64.8	i	20.5	81.4
Cc1c(C(=O)N/N=C/C(C)C)[nH]c2c([N+](=O)[O-])cccc12	i	92	i	i	i	i
COc1ccc(/C=C/C(=O)c2ccccc2O)cc1CN1CCOCC1	i	i	i	i	i	i
Cc1ccc(-n2c(SCC(=O)N/N=C/c3c(C)nn(-c4ccccc4)c3C)nc3ccccc3c2=O)cc1	i	i	i	i	i	i
COc1cc(/C=C2\SC(=O)N(CCN)C2=O)ccc1OS(=O)(=O)c1cc(C)ccc1C	i	i	i	100	i	i
COc1ccccc1NC(=O)CC(=O)CSc1nnc(-c2ccc(C)cc2)n1-c1ccccc1	i	i	i	72.1	i	i
O=C(c1sc2ccccc2c1Cl)N(Cc1ccco1)C1CCS(=O)(=O)C1 (centres undefined)	i	i	i	96	i	i
Cc1ccc(OCC(=O)N2CCCCCC2)c(C)c1	i	i	i	i	i	i
Cc1cc(NC(=O)c2cc(-c3ccccn3)nc3ccccc23)no1	i	i	i	i	i	i
CCC(=O)NC(=S)Nc1cccc(Cl)c1N1CCCC1	i	i	i	i	i	i
C#CC[N+]1(CC#Cc2ccccc2)CCCC1	45	i	40	i	i	i
COc1cccc(NC(=S)N(CCCN2CCOCC2)C(C)c2cc3ccccc3o2)c1 (centres undefined)	i	i	i	97.0	i	i
CC[n+]1cccc(-c2nc3ccccc3s2)c1	44	i	34	i	i	nt
COCCOC(=O)C1=C(C)NC(C)=C(C(=O)OC(C)C)C1c1cccc([N+](=O)[O-])c1 (centres undefined)	i	i	i	66	i	nt
COc1cccc(-n2c(SCC(N)=O)nnc2-c2ccncc2)c1	i	i	i	i	i	i
COc1ccc(NC(=O)Cn2ncc(Cl)c(Cl)c2=O)cc1S(=O)(=O)N1CCOCC1	i	i	i	87	i	i
O=C(C1=C(O)/C(=C/c2ccc(O)cc2)CCC1)C(F)(F)F	i	i	i	56	i	?
CCOC(=O)Cn1ncn(-c2ccc(OC(F)(F)F)cc2)c1=O	i	i	i	i	i	i
CC1=N/C(=C/c2cccnc2)C(=O)O1	i	i	i	i	i	i
C[C@@H](C[C@@H](O)[C@H](O)C(C)(C)O)[C@@H]1CC[C@]2(C)C3=CC[C@H]4C(C)(C)C(=O)CC[C@]4(C)[C@H]3CC[C@@]12C	i	i	i	92	i	nt
